Consider eleven molecules from ChEMBL document CHEMBL4184113, “Synthesis and PGE2 inhibitory activity of novel diarylheptanoids” (Bioorg Med Chem Lett, 2018).

pIC50: −log10 of the molar value. Activity calls are given as the source filed them. No cut-off for these calls is given here.

One series concerns the target T1, Prostaglandin E synthase (Mus musculus, UniProt Q9JM51).
T1 sequence (Q9JM51 whole entry): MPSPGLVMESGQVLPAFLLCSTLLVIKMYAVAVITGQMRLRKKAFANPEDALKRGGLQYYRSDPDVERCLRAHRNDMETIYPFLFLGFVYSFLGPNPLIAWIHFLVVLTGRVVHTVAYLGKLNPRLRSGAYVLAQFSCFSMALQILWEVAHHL
The experiment in a line: (§1) Inhibition of mPGES1 in mouse 3T3L1 cells assessed as reduction in PGE2 production after 1 hr by ELISA. Type of series: cell-based. The method in brief: (§2)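 3T3 cells were treated at four doses and secreted PGE2 was measured by ELISA. IC50 was obtained by four-parameter logistic fit.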

The target in series [1] is T2, Prostaglandin E synthase (Mus musculus) (UniProt Q9JM51).
T2 sequence (whole entry): T1 sequence (Q9JM51 whole entry)
The series is described as §1. The class given is cell-based. The method in brief:
as §2

In the next series the test system is 3T3-L1. The experiment in a line: Cytotoxicity against mouse 3T3L1 cells assessed as reduction in cell viability at 10 ng/ml after 6 hrs by alamar blue assay. The conditions noted are these: 3t3-l1, 6 h. Type of series: cell-based. (In general: Resazurin is reduced to fluorescent resorufin, in cell work by metabolically active cells.)
Series [2] deals with T2, Prostaglandin E synthase (Mus musculus). The experiment in a line: Inhibition of mPGES1 in mouse 3T3L1 cells assessed as reduction in PGE2 production at 10 ng/ml after 1 hr by ELISA relative to control; values are per cent of control. In general terms: ELISA stands for enzyme-linked immunosorbent assay.
For a further series, the species on record is Homo sapiens. The experiment in a line: Inhibition of TNFalpha-induced NFkappaB activation (unknown origin) expressed in mouse 3T3L1 cells at 10 ng/µl by luciferase reporter gene assay.
Series [3] deals with T2, Prostaglandin E synthase (Mus musculus). The experiment in a line: Inhibition of mPGES1 in mouse 3T3L1 cells assessed as reduction in PGE2 production at 1 to 10 ng/ml after 1 hr by ELISA. Type of series: cell-based. The method in brief: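 3T3 cells were treated with compound at 1 and 10 ng/ml. Culture media were collected and secreted PGE2 was measured by ELISA.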

On to `COc1ccc(C/C=C/Cc2ccc(OC)cc2)cc1`, for which the pIC50 on Prostaglandin E synthase was 4.92. The inhibition result in series [1] was “Dose-dependent effect”. Also, the Activity entry with 3T3-L1 is “Non-Toxic”.
On to `COc1ccc(CCCCCCCc2ccc(O)cc2)cc1OC`, for which the residual activity in series [2] worked out at 33%. Moreover, the pIC50 on Prostaglandin E synthase was 4.54. In addition, the inhibition result in series [1] is “Dose-dependent effect”. Further, the Activity result with 3T3-L1 is listed as “Non-Toxic”.
As to `COc1cc(/C=C/C(=O)CC(=O)/C=C/c2ccc(O)c(OC)c2)ccc1O`, the inhibition entry in the series listed under Homo sapiens is “Active”.
For `COc1ccc(C/C=C/CCCCc2ccc(O)cc2)cc1OC`, the pIC50 on Prostaglandin E synthase was 5.77. Besides, in series [1], the inhibition result is “Dose-dependent effect”. Moreover, the Activity entry in the series with 3T3-L1 is on record as “Non-Toxic”.
`COc1ccc(CCCCCCCc2ccccc2O)cc1OC`: the inhibition result in the series listed under Homo sapiens is “inactive”. The pIC50 on Prostaglandin E synthase was 4.77. Further, the inhibition result in series [1] was “Dose-dependent effect”. The Activity entry with 3T3-L1 is reported as “Non-Toxic”.
For `COc1ccc(CCCCCCCc2ccc(O)cc2)cc1`, in the series filed under Homo sapiens, the inhibition entry was “inactive”.
In the case of `COc1ccc(C/C=C/CCCCc2ccccc2O)cc1OC`, the inhibition result in the series filed under Homo sapiens was “inactive”.
On to `COc1ccc(C/C=C/CCCCc2ccc(O)cc2)cc1`, for which the inhibition entry in series [3] is “inactive”.
Consider `COc1ccc(CCCCCCCc2ccccc2O)cc1`, for which, in series [3], the inhibition entry was “inactive”.
For the molecule `COc1ccc(C/C=C/CCCCc2ccccc2O)cc1`, in series [3], the inhibition entry was “Active”. Moreover, in the series listed under Homo sapiens, the inhibition result was “inactive”.
Consider `COc1ccc(CCCCc2ccc(OC)cc2)cc1`, for which, in the series listed under Homo sapiens, the inhibition entry is “inactive”. The inhibition result in series [1] is “Dose-dependent effect”.

In general, pIC50 refers to the negative decadic logarithm of the IC50, by convention in mol/L. Broadly, the residual activity is the signal under treatment as a percentage of the control signal.
